This data set is described as follows: [18F]FDG-PET in patients. The class given is in vivo, human. The essentials: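 Patients fasted 6 h, and blood glucose was checked just before injection to be below 150 mg/dL. They received 300-500 MBq [18F]FDG, with PET/CT started 90 min p.i. at 2 min per bed position. A low-dose CT (120 […], 20 mAs) in shallow inspiration provided attenuation correction. Emission data were corrected for randoms, dead time, scatter and attenuation. Read-outs were SUVmean/SUVmax.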

Setting [1] is: NSCLC lesion, patient with T-cell lymphoma and NSCLC.
[2] abbreviates: bone marrow (BM), patient with multiple myeloma.
Setting [3] is: hottest lesion in the 5th rib left, patient with multiple myeloma.
[4] abbreviates: lymphoma lesion, patient with T-cell lymphoma and NSCLC.
Where [5] appears, read: nodal lesions, patient with chronic lymphocytic leukemia and suspected transformation into aggressive B-cell lymphoma.

Regarding `O=C[C@H]([18F])[C@@H](O)[C@H](O)[C@H](O)CO` [[^18F]FDG, 2-[^18F]Fluoro-2-desoxyglucose], the SUVmax is 38.57 under setting [1]; 6.24 under setting [2]; 8.06 under setting [3]; 50.91 under setting [4]; 5.94 under setting [5]. Further, the SUVmean is recorded as 26.36 under setting [1]; 3.77 under setting [2]; 5.23 under setting [3]; 29.82 under setting [4]; 3.66 under setting [5].

Values taken from article PMC4377730 (Theranostics, 2015).
